# Measurements: PubChem BioAssay AID624466 (The Scripps Research Institute Molecular Screening Center, 2012)
# About 5,400 (1.5%) of roughly 360,000 compounds were called active.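 How the source made its calls: active means inhibition above a per-plate cutoff, the mean inhibition of test compounds on that plate plus 3 SD (cut at about 49% in these data); inactive means the rest.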 The entries come from a sample that favours actives as a whole.
# Target: Trace amine-associated receptor 1 (Homo sapiens) (UniProt Q96RJ0)
# Sequence (Q96RJ0 whole entry, looked up): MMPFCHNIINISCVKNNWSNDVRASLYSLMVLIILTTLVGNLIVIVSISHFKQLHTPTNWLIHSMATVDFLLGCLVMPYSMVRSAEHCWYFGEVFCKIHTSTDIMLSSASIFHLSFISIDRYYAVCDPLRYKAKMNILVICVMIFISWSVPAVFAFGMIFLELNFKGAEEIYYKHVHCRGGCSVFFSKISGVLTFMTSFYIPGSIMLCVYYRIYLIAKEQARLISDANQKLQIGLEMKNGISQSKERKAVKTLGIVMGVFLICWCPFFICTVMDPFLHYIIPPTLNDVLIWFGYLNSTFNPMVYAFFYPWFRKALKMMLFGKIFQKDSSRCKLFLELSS
# Test: human TAAR1 antagonists, primary screen, Fluo-8 calcium fluorescence, CHO RD-HGA16 cells (AID 624466);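 further: 0% = DMSO plus EC80 beta-PEA response and 100% = DMSO alone without agonist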
# Conditions: CHO RD-HGA16 TAAR1, Fluo-8 calcium fluorescence, antagonist; at 3 µM; hits give high values
# Method in brief: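 System: RD-HGA16 CHO cells with stable hTAAR1 and Gα16 | Probe or stimulus: EC80 β-phenethylamine stimulus | Dosing: 3 µM, single point | Times: Dye loading 75 min at 37 °C, then 30 min room temperature | Measured by: Fluo-8 calcium-sensitive fluorescence | Read-out basis: % inhibition of agonist calcium response | Replicates: n of 1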
row,SMILES,inhibition
1,CC(=O)Nc1ccc(NC(=O)C(C)OC(=O)c2ccccc2C(=O)c2ccc(Cl)c([N+](=O)[O-])c2)cc1 (stereo unspecified),13.5% (inactive)
2,O=C(N[C@H]1CC[C@H](CC(=O)N2CCCCC2)O[C@@H]1CO)c1cccc(F)c1,4.76% (inactive)
3,Cc1ccc(F)c(S(=O)(=O)NC(=O)C2(C)CCN2C(=O)CCc2cccs2)c1 (stereo unspecified),-14.2% (inactive)
4,COc1cc(OC)cc(-c2sc3ccc(OC)cc3c2-c2ccc3cc[nH]c3c2)c1,-5.68% (inactive)
5,COC(=O)C1=C(C)N(Cc2ccc(C(F)(F)F)cc2)C(=NCc2ccc(C(F)(F)F)cc2)NC1c1cccc(Cl)c1 (stereo unspecified),12.3% (inactive)
6,Cc1cccc(NC(=O)c2nc[nH]c2C(=O)NCC(=O)OCc2ccccc2)c1,64% (active)
7,CCCNC(=S)N1CCCC(c2nc3ccccc3[nH]2)C1 (stereo unspecified),1.96% (inactive)
8,COc1cccc(NC(=O)N(C)C[C@@H]2OCc3cn(nn3)CCCC(=O)N([C@@H](C)CO)C[C@H]2C)c1,-3.32% (inactive)
9,Cc1ccc(C)c(CN2CCC(CNC(=O)C3CCCN(c4ncnc5c4nc4n5CCCCC4)C3)CC2)c1 (stereo unspecified),-10.2% (inactive)
10,CSc1ccc(C#N)cc1NC(=O)c1ccc(Cl)cc1,-1.99% (inactive)
11,CC(C)n1ncc2c(C(=O)NCc3ccccc3CN(C)C)cc(C3CC3)nc21,-19.6% (inactive)
12,C[C@H]1CN([C@@H](C)CO)S(=O)(=O)c2ccc(-c3cccc(F)c3)cc2O[C@@H]1CN(C)C,-12.6% (inactive)
13,OC(CCl)CCl,-9.09% (inactive)
14,O=C(NNc1c2ccccc2nc2ccccc12)c1cc2ccccc2cc1O,65.3% (active)
15,CCC(=O)Oc1cccc(C(=O)Nc2ccc(-c3nnc(-c4ccco4)o3)cc2)c1,63.3% (active)
16,Cc1onc(-c2ccccc2)c1-c1nnc(COC(=O)c2ccc(N(C)C)cc2)o1,73.5% (active)
17,CCOC(=O)C1CSCCS(=O)(=O)N1Cc1ccc(Cl)cc1 (stereo unspecified),-2.26% (inactive)
18,CCCCCc1c(-c2cccc(Br)c2)ncn1CCc1ccccc1OC,43.2% (inactive)
19,CC(=O)Nc1ccc(NC(=O)CS(=O)(=O)c2cn(CC(=O)N3CCCCC3)c3ccccc23)cc1,-35.2% (inactive)
20,CCS(=O)(=O)Nc1ccc(C2=NN(C(C)=O)C(c3cccs3)C2)cc1 (stereo unspecified),6.89% (inactive)
21,CCN(CC(=O)Nc1c(F)cccc1F)C(=O)Cc1cccs1,-22.6% (inactive)
22,Cc1cc(C)nc(SC2CCCCC2NS(=O)(=O)c2ccc(Cl)cc2)n1 (stereo unspecified),-8.5% (inactive)

row,SMILES,inhibition
1,CN(C)c1ccc(C=NCCc2ccc(S(N)(=O)=O)cc2)cc1,-1.3% (inactive)
2,O=C(NN1C(=O)C2C3C=CC(C4CC34)C2C1=O)c1ccc(Cl)cc1 (stereo unspecified),1.86% (inactive)
3,COc1ccc(C2=NOC(Cn3nc(C(=O)NCc4ccc5c(c4)OCO5)cc3-c3ccccc3)C2)cc1 (stereo unspecified),59.7% (active)
4,Cc1ccsc1C(=O)NNC(=O)COc1ccc(Br)cc1,-10.4% (inactive)
5,CC(C)N(C)C(=O)CCc1nnc(CCc2c[nH]c3ccccc23)o1,-0.9% (inactive)
6,Cn1c(SCC(=O)N2CCCc3ccccc32)nc2ccccc2c1=O,59.3% (active)
7,COc1ccc(N2CCN(C(=O)c3ccc(N4CCCCS4(=O)=O)cc3)CC2)cc1,-21.9% (inactive)
8,C[C@H](CO)N1C[C@H](C)[C@@H](CN(C)C(=O)Nc2ccccc2F)OCc2cn(nn2)CCCC1=O,6.99% (inactive)
9,CCc1ccc(C2=CC(=O)CC(C)(C)C2=O)cc1,-8.28% (inactive)
10,C=CCN1C(=O)N(Cc2ccccc2)c2ccccc2S1(=O)=O,-0.33% (inactive)
11,O=C(NN=Cc1ccco1)C(=O)Nc1ccc(Cl)c([N+](=O)[O-])c1,8.28% (inactive)
12,CC(C)(C)OC(=O)NCCCCCNC(=O)c1[nH]cnc1C(=O)Nc1nccs1,38.9% (inactive)
13,O=C(O)C1CCCN(S(=O)(=O)c2cccc3cccnc23)C1 (stereo unspecified),-9.13% (inactive)
14,Cc1cccc(C)c1NC(=O)COC(=O)c1c(C)nn(-c2ccccc2)c1C,-6.4% (inactive)
15,Cc1cc(OCc2ccc(C(=O)Nc3ccc(C(=O)O)cc3)o2)ccc1Cl,50.2% (active)
16,O=C(Nc1ccc(N2CCN(C(=O)C3CC3)CC2)cc1)c1cccs1,16.4% (inactive)
17,CCOC(=O)CNC(=O)N(C)[C@H]1C[C@H]2c3[nH]c4c(-c5ccc6c(c5)OCO6)cccc4c3CCN2C(=O)[C@H]1[C@H](C)O,12.4% (inactive)
18,CCCCCCCCN1C(=O)[C@@H](CC(=O)NCc2ccc(C)o2)C[C@@]2(C(=O)OC)C1=C[C@H](C(C)(C)C)O[C@@H]2C,-36.1% (inactive)
19,COc1ccc(NC(=O)CN(C)C(=O)c2cc(-c3ccc(C)o3)nc3ccccc23)cc1,54.9% (active)
20,Cc1c(Cl)cnc(NC(=O)COC(=O)c2ccc(S(=O)(=O)NCc3ccco3)cc2)c1Cl,-10.1% (inactive)
21,Cc1cc(C)c(S(=O)(=O)NN=C2c3ccccc3[C@H]3Cc4csc[n+]4[C@@H]23)c(C)c1,6.84% (inactive)
22,COC(=O)c1ccc2nc(-c3cccc(Br)c3)c(Cc3ccc(OC)cc3C)n2c1,-4.86% (inactive)

row,SMILES,inhibition
1,O=C1NC[C@@H](CCCCN2CCN(CCc3ccc(O)cc3)C(=O)C2=O)N(CC2CCCCC2)C1=O,3.12% (inactive)
2,O=C1c2ccccc2C(Nc2ccc3c(c2)OCCO3)N1Cc1ccco1 (stereo unspecified),60.2% (active)
3,O=c1c2cc(-c3ccccc3)sc2nc2n1N=C(c1cccs1)CS2,-11.2% (inactive)
4,CCOC(=O)[C@]12CCC=C1N(Cc1ccccc1)C(=O)[C@H](CC(=O)N1CCCC1)C2,-13.9% (inactive)
5,COCOCCn1cc(CN2CCS(=O)(=O)N(Cc3ccc(-c4ccc(OC)cc4)cc3)C(CC(C)C)C2=O)nn1 (stereo unspecified),54.1% (active)
6,CSc1nc(-c2ccccc2)nc(C(Cl)Cl)n1,58.9% (active)
7,Cc1cccc(C(=O)OCC(=O)Nc2sccc2C(N)=O)c1C,-21.5% (inactive)
8,CSCCC(NC(=O)COc1ccccc1)C(=O)OCCOc1ccc(F)cc1 (stereo unspecified),37.1% (inactive)
9,c1ccc(C2CNCc3c2ccc2ccccc32)cc1 (stereo unspecified),81.3% (active)
10,COc1ccc2sc(-c3ccc(S(C)(=O)=O)cc3)c(C#Cc3cncn3C)c2c1,47.9% (inactive)
11,CC(NCC(=O)Nc1cc(Cl)cc(Cl)c1)c1ccccc1 (stereo unspecified),3.33% (inactive)
12,COC(=O)[C@@]12C[C@@H](CC(=O)NCCCCc3ccccc3)C(=O)N(Cc3ccccc3)C1=CCC(C)(C)C2,1.67% (inactive)
13,CCc1ccccc1OCC(=O)Nc1ccc(C)c(S(=O)(=O)N2CCCCCC2)c1,53.6% (active)
14,CN1CCN(C(=O)c2ccc(NC(=O)c3ccc(Br)o3)cc2)CC1,-4.9% (inactive)
15,COC(=O)C1=C(C)N(Cc2ccccc2C(F)(F)F)C(=NCc2ccc(OC)cc2)NC1c1cccc(C(F)(F)F)c1 (stereo unspecified),4.48% (inactive)
16,CCOC(=O)N1CCN(C(=O)C[C@@H]2C[C@@]3(C(=O)OC)CCCCC=C3N(CCC3=CCCCC3)C2=O)CC1,16.7% (inactive)
17,COCCNC(=O)c1cc2c(Br)ccc(Br)c2nc1N,-4.31% (inactive)
18,CC(C)(C)n1nc2c(c1NC(=O)c1ccc(S(=O)(=O)N3CCCC3)cc1)CS(=O)C2 (stereo unspecified),4.79% (inactive)
19,Cc1cccc(N(C(=O)c2csnn2)C(C(=O)NCc2ccccc2)c2ccncc2)c1 (stereo unspecified),-12.4% (inactive)
20,Cc1c(NC(=O)c2cc(-c3ccc(Cl)s3)nc3ccccc23)c(=O)n(-c2ccccc2)n1C,23.5% (inactive)
21,CCOC(=O)N1C(=O)C[C@](Sc2ccc(C)cc2)(C(=O)OC)[C@H]1c1ccccc1,6.96% (inactive)
22,CC(=O)N1CCc2cc(S(=O)(=O)NC3CCCCC3)ccc21,6.97% (inactive)

row,SMILES,inhibition
1,CCC(c1nnnn1Cc1ccco1)N(CCc1ccccc1)Cc1cc2cccc(C)c2[nH]c1=O (stereo unspecified),-1.4% (inactive)
2,O=S1(=O)c2c(cccc2N2CCCCC2)O[C@H](COCc2ccccc2)CN1C1CC1,51.8% (active)
3,COc1ccc(NC(=O)C2CCCN(S(=O)(=O)c3cccc4cccnc34)C2)cc1OC (stereo unspecified),66.5% (active)
4,Cc1cc(C)n2c(NCc3ccccc3)c(CC(C)C)nc2n1,-31.3% (inactive)
5,COc1ccc(CC(N)c2csc(NC(=O)Cc3ccccc3)n2)cc1 (stereo unspecified),15.7% (inactive)
6,CCOc1ccc(S(=O)(=O)NCCC(=O)NNC(=O)c2ccc(F)cc2)cc1,-12% (inactive)
7,Clc1ccccc1Nc1nc(NCc2cccs2)nc2ccsc12,7.32% (inactive)
8,O=C(/C=C/c1ccco1)Nc1ccc(Oc2ccccc2)cc1,52.3% (active)
9,O=C(NCc1ccccc1)[C@H]1CCCN1C(=O)[C@H]1CCCN1C(=O)c1cc(F)cc(F)c1,-9.09% (inactive)
10,COc1ccc(C(=O)Nc2cc(S(=O)(=O)N3CCCC3)ccc2Cl)cc1,2.12% (inactive)
11,COc1ccccc1C(=O)Nc1ccc(Nc2ccccc2)cc1,1.01% (inactive)
12,N#Cc1ccc(-c2nc3cc(C#N)c(C#N)cc3nc2-c2ccccc2)cc1C#N,-9.51% (inactive)
13,CC(C)(C)C(c1nc2ccccc2[nH]1)n1c(Cc2csc3ccccc23)nc2ccccc21 (stereo unspecified),11.6% (inactive)
14,O=C(COc1ccc(Cl)cc1)NC(=S)Nc1ccccc1N1CCOCC1,-2.14% (inactive)
15,COc1ccccc1NC(=O)/C=C/C(N)=O,-1.16% (inactive)
16,CCOC(=O)[C@]12CCCC=C1N(CCC1=CCCCC1)C(=O)[C@H](CC(=O)NCCCCc1ccccc1)C2,-5.96% (inactive)
17,CC(C)c1cc(Cn2c3ccccc3c(=O)n2C(C)Cn2cc(C3CC3)nn2)on1 (stereo unspecified),-16% (inactive)
18,C[C@@H]1CC2=C(C(=O)OC(C)(C)O2)[C@@H](C2CC2)O1,-2.56% (inactive)
19,O=C(NCCN1CCOCC1)Nc1cccc(Cl)c1,-1.82% (inactive)
20,CCn1c(COc2c(C)cccc2C)nnc1SCc1nc2ccccc2c(=O)[nH]1,2.03% (inactive)
